According to the EternaBench riboswitch data:

Test system: MS2 coat protein
Test: apparent Kd, MS2 coat protein; higher = weaker binding; RNA-MaP array; FMN 200 µM where present
Outline: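 The titrant was SNAP-549-labelled MS2 coat protein, run from 0.7 or 1.5 nM in doubling steps to 3 µM. It was applied to designs transcribed by stalled E. coli RNA polymerase on Illumina sequencing-chip clusters, without ligand first and then with constant ligand, in 100 mM Tris-HCl pH 7.5, 80 mM KCl, 4 mM MgCl2, BSA, DTT, yeast tRNA and Tween-20. The apparent Kd is the median of filtered per-cluster binding-curve fits, with green signal normalised to red-channel RNA signal and control-cluster median Fmax.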

[1] = designed as: OFF switch for flavin mononucleotide, no ligand
[2] = ligand present: flavin mononucleotide, designed as: OFF switch for flavin mononucleotide
[3] = designed as: ON switch for flavin mononucleotide, no ligand
[4] = ligand present: flavin mononucleotide, designed as: ON switch for flavin mononucleotide

UUAGGCUGAAGAUCAAUUAAUUAACAUGAGGAUCACCCAUGUAAGGAUAUCAGCUCGAUUAGAGCUGAGAAGGUACAUGCAGCC
apparent Kd [1]: 110 nM | apparent Kd [2]: 565 nM

UUAUAUAGAGUGAGGAUAUGCUGGUCCUUGGAUCAGCAGAAGGCACAUGAGGAUCACCCAUGUAAAAUAAUAUU
apparent Kd [1]: 24.2 nM | apparent Kd [2]: 41.1 nM

UUAUCUUGUCAAGGAUAUGUUGUAUUGAUCUGAAAACAUGAGGAUCACCCAUGUAUACGGUGGGAACAGAAGGUGAAUGUAGAA
apparent Kd [2]: 721 nM

UUAUGAUAGAUAGGAUAUACAAUGGAUUAAGAAGUAGAAGGAUCAAGUGGGAAAUGAACAUGAGGAUCACCCAUGUAAUAGGUU
apparent Kd [3]: 127 nM | apparent Kd [4]: 83.5 nM

UUAUGGAUCACAGGAUAUCCAAGGGCGCGUCUGGCGCGCUCACAUGAGGAUCACCCAUGUCGAGUGGAGAAGGGUGGUUGACGG
apparent Kd [3]: 466 nM | apparent Kd [4]: 68.3 nM

UUAUUAAAUGUAGGAUAUGCAUAUUAUUAUUAUGCAGAAGGACAUGAGGAUCACCCAUGUAUAUUAUUAUUAUUUAUUAUAUAU
apparent Kd [1]: 44.8 nM | apparent Kd [2]: 65.6 nM

UUAUUAAGUGUGAGGAUAUGCUGGUCCUUGGAUCAGCAGAAGGCACAUGAGGAUCACCCAUGUACAAUAUUUUA
apparent Kd [1]: 39 nM | apparent Kd [2]: 230 nM

UUAUUAUAUGUAGGAUAUGCAUAUUAUUAUUGUGCAGAAGGACAUGAGGAUCACCCAUGUAUAUUAUUAUUAUAUAUUAUAUGU
apparent Kd [1]: 25.7 nM | apparent Kd [2]: 30.2 nM

UUAUUAUAUGUAGGAUAUGCAUAUUGUUGUUAUGCAGAAGGACAUGAGGAUCACCCAUGUGUAUUAUUGUUAUAUAUUAUAUAU
apparent Kd [1]: 21.5 nM | apparent Kd [2]: 31.2 nM

UUAUUAUUUAUAGGAUAUUGAUGUUUGCUAGUACAAGAAGGAUAAACAUGAGGAUCACCCAUGUAGUUUAAGGUUAGUUUGUUU
apparent Kd [3]: 38.1 nM | apparent Kd [4]: 39.4 nM

UUAUUCUAUAUAGGAUAUUGAUGUAAUUUAUUUCAAGAAGGAUAUACAUGAGGAUCACCCAUGUUGGAUAGGGUUAGUUUGUUU
apparent Kd [3]: 81.1 nM | apparent Kd [4]: 91.1 nM

UUAUUUUUACAGAAGGUUUAAUAAUAUGUAUGAGAAGGAUAUGUAACAUGAGGAUCACCCAUGUUUUAUUUAUAUGAGGAUCAU
apparent Kd [2]: 9.31 nM

UUCAAGUUGCGAGGAUAUCGUGUUAACAUGAGGAUCACCCAUGUAAAGGUUUAUUAAUUAAUCUUCGAGAAGGCGCUUAAUGUA
apparent Kd [3]: 29.3 nM | apparent Kd [4]: 19.5 nM

UUCAUCAAUGAAGGAUAUCUAUGUCCAACAUGAGGAUCACCCAUGUUGAGGAUCACCUAUGUAUAGGAGAAGGUUAAUAUAACU
apparent Kd [3]: 7.32 nM | apparent Kd [4]: 6.28 nM

UUCCAGCUUGUCAGGAUAUACUUAGGGUAAUCAGAGUAGAAGGGACAUGAGGAUCACCCAUGUGACGCUUGAGC
apparent Kd [1]: 65.2 nM | apparent Kd [2]: 118 nM

UUCCGGCGUGUAGGAUAUGGAUCCGAUUAGGAUCCAGAAGGACAUGAGGAUCACCCAUGUACAUGUAAACAGUCAUCACCGGAG
apparent Kd [1]: 7.36 nM | apparent Kd [2]: 11.4 nM

UUCCUACAUGAGGAUCACCCAUGUCAGGAUAUGUAGACGCAAAUUUACGAUUUGCGGAAUAGAAGGGACGUGAC
apparent Kd [1]: 24.1 nM | apparent Kd [2]: 25.9 nM

UUCCUGUCAGGAUAUGACUAGAGGCACGAAAGUGUGUUUAGUUAGAAGGGACAUGAGGAUCACCCAUGUAGUCC
apparent Kd [1]: 23.3 nM | apparent Kd [2]: 36.2 nM

UUCUGUGUGUGCUAGGGCUGCACAUGAGGAUCACCCAUGUACAGAAGGUGGACACGCACUGUGGCCAAGGAUAUGUAACAUGUU
apparent Kd [1]: 11.2 nM | apparent Kd [2]: 36.2 nM

UUCUUGGCAGGAUAUGCUUUUUUAGACAUGAGGAUCACCCAUGUGAUGAUUAUUGGUUUUGCAGAAGGGCCUUAAU
apparent Kd [1]: 53.6 nM | apparent Kd [2]: 87.5 nM

UUCUUGGCAGGAUAUGCUUUUUUAGACAUGAGGAUCACCCAUGUGUUUAUUUUUUUUUUUGCAGAAGGGCCUUAAU
apparent Kd [1]: 16.4 nM | apparent Kd [2]: 19.5 nM

UUCUUGUGAGGAUAUCAGUAGUAAAUAAAUAAAAUUACUACUGAGAAGGCACAUGAGGAUCACCCAUGUUCCUU
apparent Kd [1]: 14.6 nM | apparent Kd [2]: 32.9 nM

UUGAAGUCAUCAGGAUAUAGUAUAAAAGACAUAUAUUUUUUCAAACAUGAGGAUCACCCAUGUCGCUAGAAGGGAUUAUAGAUU
apparent Kd [1]: 47.3 nM | apparent Kd [2]: 41.3 nM
